The values below come from PMC10203381 (Plant Communications, 2022).

The structures appear in SMILES notation.

Data set [1] deals with MEP pathway intermediates in N. benthamiana leaves. It counts as in vivo, Nicotiana benthamiana. Particulars: leaves infiltrated with SlDXS1, FSM 200 μM or NF 40 μM, 5 dpi; for Metabolite concentration DXP: control 7.69; for Metabolite concentration MEP: control 351.35; for Metabolite concentration MEcPP: control 671.68.
Data set [2] relates to SlDXS1. It counts as in vivo, Nicotiana benthamiana. Particulars: FSM 200 μM or NF 40 μM; 5 dpi; compared with mock-treated controls. The procedure, abridged:
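Agrobacterium GV3101 carrying untagged SlDXS1 at OD600 0.8 in MES/MgCl2/acetosyringone buffer, pH 5.6, was mixed 9:1 with an HcPro strain. FSM 200 μM, NF 40 μM or water was added before infiltrating 4-week-old leaves. At 5 dpi, about 300 mg of frozen tissue was extracted in TKMES with protease inhibitors and Triton, then cleared at 2800 g, 4°C. Samples in non-denaturing loading buffer were run on 7% SDS-PAGE and blotted with anti-DXS 1:500 overnight at 4°C.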

The next data set relates to SlDXS1-GFP. The format is in vivo, Nicotiana benthamiana. Particulars: 3 dpi; for number of fluorescent spots (SlDXS1-GFP aggregates) per chloroplast: FSM 200 μM or NF 40 μM, compared with untreated controls. The gist of the method:
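Agrobacterium GV3101 carrying SlDXS1-GFP was resuspended to OD600 0.8 in 10 mM MgCl2, 10 mM MES, 150 μM acetosyringone, pH 5.6. It was held 1.5 h at 28°C, then mixed 9:1 with an HcPro silencing-suppressor strain. FSM 200 μM, NF 40 μM or water was added before infiltrating leaves of 4-week-old plants. At 3 dpi, confocal imaging used 488 nm excitation and BP515-525 emission alongside chlorophyll fluorescence. Chloroplast and GFP-dot areas were measured from ≥7 images of different leaves, shown as mean and SD.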

The test system of a further data set is N. benthamiana leaves. Put plainly: Leaf bleaching after infiltration with inhibitors. Particulars: FSM 200 μM or NF 40 μM in the agroinfiltration mixture; observed at 5 dpi. It counts as in vivo, Nicotiana benthamiana. The procedure, abridged: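 Leaves of 4-week-old plants were agroinfiltrated with an SlDXS1 construct plus an HcPro silencing suppressor (9:1). FSM 200 μM, NF 40 μM or water was included in the infiltration mixture. Bleaching was scored visually at 5 dpi.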

The next data set deals with T1, EcDXS (Escherichia coli, UniProt P77488).
T1 sequence (P77488 1-620): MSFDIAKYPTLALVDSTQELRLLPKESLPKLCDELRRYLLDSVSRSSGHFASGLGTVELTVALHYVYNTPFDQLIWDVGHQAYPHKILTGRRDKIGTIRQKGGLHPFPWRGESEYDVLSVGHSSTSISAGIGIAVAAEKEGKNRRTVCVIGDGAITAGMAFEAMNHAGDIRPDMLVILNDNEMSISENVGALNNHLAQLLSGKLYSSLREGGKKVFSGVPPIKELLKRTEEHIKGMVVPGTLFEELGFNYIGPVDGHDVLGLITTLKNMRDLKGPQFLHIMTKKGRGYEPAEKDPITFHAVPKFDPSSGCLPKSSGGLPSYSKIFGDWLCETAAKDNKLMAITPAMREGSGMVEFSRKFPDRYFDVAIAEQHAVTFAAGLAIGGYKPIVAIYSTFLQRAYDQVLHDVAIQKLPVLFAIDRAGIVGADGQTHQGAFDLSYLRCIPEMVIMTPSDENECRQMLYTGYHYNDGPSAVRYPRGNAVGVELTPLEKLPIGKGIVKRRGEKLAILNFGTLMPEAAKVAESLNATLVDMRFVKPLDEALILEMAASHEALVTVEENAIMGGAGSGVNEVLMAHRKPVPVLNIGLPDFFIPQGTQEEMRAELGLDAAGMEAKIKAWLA
The format is cell-based.

In data set [3] the target is T2, SlDXS1 (Solanum lycopersicum, UniProt Q9XH50).
T2 sequence (Q9XH50 58-719): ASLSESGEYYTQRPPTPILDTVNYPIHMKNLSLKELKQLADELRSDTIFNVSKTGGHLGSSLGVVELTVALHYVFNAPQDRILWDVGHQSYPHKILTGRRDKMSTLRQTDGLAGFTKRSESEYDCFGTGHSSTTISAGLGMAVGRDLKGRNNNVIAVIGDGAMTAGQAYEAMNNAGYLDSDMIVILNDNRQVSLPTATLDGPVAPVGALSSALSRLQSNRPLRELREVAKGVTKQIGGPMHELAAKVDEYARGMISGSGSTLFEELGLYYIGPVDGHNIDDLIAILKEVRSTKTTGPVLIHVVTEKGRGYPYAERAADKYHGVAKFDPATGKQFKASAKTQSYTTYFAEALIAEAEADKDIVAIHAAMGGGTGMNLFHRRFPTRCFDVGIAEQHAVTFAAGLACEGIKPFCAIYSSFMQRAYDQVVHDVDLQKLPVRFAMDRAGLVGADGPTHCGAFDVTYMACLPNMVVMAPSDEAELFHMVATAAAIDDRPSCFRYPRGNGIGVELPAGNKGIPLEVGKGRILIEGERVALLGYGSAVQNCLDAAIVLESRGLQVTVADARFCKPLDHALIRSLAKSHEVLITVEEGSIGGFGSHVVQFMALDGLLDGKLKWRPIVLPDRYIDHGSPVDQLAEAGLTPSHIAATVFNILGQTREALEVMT
The format is cell-based.

Data set [4] concerns E. coli EcAB4-10 cells (EcDXS activity).
The target in data set [5] is T2, SlDXS1. Put plainly: Isothermal titration calorimetry. It counts as binding.

Turning to `O=CN(O)CCCP(=O)(O)O` [FSM, fosmidomycin], in data set [1], the “Metabolite concentration DXP” value was determined as 641.99 pg/mg dry weight, the “Metabolite concentration MEP” value is on record as 7.67 pg/mg dry weight and the “Metabolite concentration MEcPP” value is 31.03 pg/mg dry weight. Further, the “dimer-to-monomer ratio of SlDXS1” value with SlDXS1 [2] is “increased”. Also, the “number of fluorescent spots (SlDXS1-GFP aggregates) per chloroplast” value with SlDXS1-GFP is listed as “higher amounts”. The leaf phenotype result in the data set on N. benthamiana leaves is “bleaching phenotype”.
Consider `C[C@@](O)(CCO)CC(=O)O` [MVA, mevalonic acid], for which, on EcDXS, the “proportion of EcDXS dimers” value is given as “proportion of dimers decreased” and the “ratio of insoluble (aggregated) to soluble EcDXS protein” value was “higher ratio of insoluble (aggregated) to soluble”. On SlDXS1 [3], the “proportion of SlDXS1 dimers” value was “proportion of dimers decreased” and the “ratio of insoluble (aggregated) to soluble SlDXS1 protein” value is “higher ratio of insoluble (aggregated) to soluble”. Moreover, in data set [4], the “cell growth (OD600)” value is on record as “did not show any growth impairment”, the “intracellular DXP levels” value is reported as “much lower” and the “intracellular IPP/DMAPP levels” value is recorded as “markedly increased”.
As to `CNc1cnn(-c2cccc(C(F)(F)F)c2)c(=O)c1Cl` [NF, norflurazon], in data set [1], the “Metabolite concentration DXP” value is on record as 5.73 pg/mg dry weight, the “Metabolite concentration MEP” value is listed as 175.33 pg/mg dry weight and the “Metabolite concentration MEcPP” value amounted to 405.61 pg/mg dry weight. In the data set on SlDXS1 [2], the “dimer-to-monomer ratio of SlDXS1” value is “decreased”. In the data set on SlDXS1-GFP, the “number of fluorescent spots (SlDXS1-GFP aggregates) per chloroplast” value is listed as “lower amounts”. Further, the “size of the fluorescent spots (SlDXS1-GFP aggregates)” value in the data set on SlDXS1-GFP (NF 40 μM) is listed as “larger”. In addition, the leaf phenotype entry in the data set on N. benthamiana leaves is “bleaching phenotype”.
For `Cc1ncc(C[n+]2csc(CCO[P@](=O)(O)OP(=O)(O)O)c2C)c(N)n1` [TPP, thiamine diphosphate], the Kd at SlDXS1 [5] is 4.2 ± 0.7 µM.
